The values that follow come from PubChem BioAssay AID602401 (Sanford-Burnham Center for Chemical Genomics, 2012).

Usually IC50 stands for the concentration that inhibits the measured activity by half.

The source made the active and inactive calls.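 The calls were made as follows: active = IC50 below 100 µM in the TR-FRET assay, unless also active in the caspase-3 counter assay; inactive = the rest, including compounds also active in caspase-3.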

Chain of Caspase-3 (Homo sapiens) (P42574 whole entry, looked up): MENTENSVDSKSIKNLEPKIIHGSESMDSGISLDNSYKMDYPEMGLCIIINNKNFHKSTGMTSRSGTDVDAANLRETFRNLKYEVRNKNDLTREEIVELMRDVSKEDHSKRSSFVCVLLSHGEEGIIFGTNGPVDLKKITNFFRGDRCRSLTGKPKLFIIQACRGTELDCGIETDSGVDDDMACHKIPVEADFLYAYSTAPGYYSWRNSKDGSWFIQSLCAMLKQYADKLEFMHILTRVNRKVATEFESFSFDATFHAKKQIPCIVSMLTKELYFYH

The assay addresses Caspase-3 (Homo sapiens) (UniProt P42574). The assay can be described thus: caspase-3 inhibition by analogues, SAR follow-up, counter-screen for UBC13 polyubiquitin inhibitor project, biochemical, Caspase-Glo luminescence, set 4 (AID 602401). The conditions noted are these: recombinant caspase-3, Caspase-Glo luminescence, 60 min. The gist of the method: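 Assay system – Caspase-3 enzyme in a luminescent counterscreen · Input – Caspase-3 2X solution, 0.046 nM · Buffer or medium – Hepes pH 7.8 with DTT, EDTA, Tween, BSA · Reagent – Caspase-Glo substrate, 0.75X as 2X solution · Times – 60 min reaction, room temperature · Detection – luminescence from Caspase-Glo substrate cleavage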
A general note: The purpose of a counterscreen is to sort out artefacts and off-target activity.
As for `CCC1CCCCN1CCCNC(=O)C1CCN(c2ncnc3c2nc2n3CCCCC2)CC1` (stereo unspecified), the IC50 is > 100 µM (inactive). On to `Cc1cccc(NC(=O)C2CCCN(c3ncnc4c3nc3n4CCCCC3)C2)c1` (stereo unspecified), for which the IC50 is > 100 µM (inactive). In the case of `Cc1ccc(C)c(CN2CCC(CNC(=O)C3CCCN(c4ncnc5c4nc4n5CCCCC4)C3)CC2)c1` (stereo unspecified), the IC50 was > 100 µM (inactive). Then `COc1ccc(Cl)cc1NC(=O)C1CCN(c2ncnc3c2nc2n3CCCCC2)CC1`, with > 100 µM (inactive); and `COc1ccc(NC(=O)C2CCN(c3ncnc4c3nc3n4CCCCC3)CC2)cc1Cl`, with > 100 µM (inactive). Take `Cc1ccc(NC(=O)C2CCN(c3ncnc4c3nc3n4CCCCC3)CC2)cc1Br`: the IC50 was > 100 µM (inactive). Consider `Cc1ccc(NC(=O)C2CCN(c3ncnc4c3nc3n4CCCC3)CC2)cc1C`, for which the IC50 was > 100 µM (inactive). Then `O=C(NCC1CCN(Cc2ccc(Cl)c(Cl)c2)CC1)C1CCCN(c2ncnc3c2nc2n3CCCCC2)C1` (stereo unspecified), with > 100 µM (inactive); and `CC1CCCCN1C(=O)C1CCN(c2ncnc3c2nc2n3CCCCC2)CC1` (stereo unspecified), with > 100 µM (inactive); and `O=C(NCC1CCN(Cc2ccc(Cl)cc2)CC1)C1CCCN(c2ncnc3c2nc2n3CCCC2)C1` (stereo unspecified), with > 100 µM (inactive). Then `Cc1ccc(NC(=O)C2CCN(c3ncnc4c3nc3n4CCCCC3)CC2)cc1Cl`, with > 100 µM (inactive).

As for `Cc1cccc(N2CCN(CCCNC(=O)C3CCCN(c4ncnc5c4nc4n5CCCCC4)C3)CC2C)c1` (stereo unspecified), the IC50 was > 100 µM (inactive). Under `O=C(NCc1ccc(Cl)c(Cl)c1)C1CCN(c2ncnc3c2nc2n3CCCC2)CC1` stands > 100 µM (inactive); under `O=C(NCC1CCN(Cc2cccc(Cl)c2)CC1)C1CCCN(c2ncnc3c2nc2n3CCCCC2)C1` (stereo unspecified), > 100 µM (inactive); under `Cc1c(Cl)cccc1NC(=O)C1CCN(c2ncnc3c2nc2n3CCCCC2)CC1`, > 100 µM (inactive). Then `O=C(NCC1CCN(Cc2ccccc2F)CC1)C1CCCN(c2ncnc3c2nc2n3CCCCC2)C1` (stereo unspecified), with > 100 µM (inactive); and `O=C(NCc1ccc(Cl)c(Cl)c1)C1CCCN(c2ncnc3c2nc2n3CCCC2)C1` (stereo unspecified), with > 100 µM (inactive); and `Cc1cc(C)cc(NC(=O)C2CCN(c3ncnc4c3nc3n4CCCCC3)CC2)c1`, with > 100 µM (inactive).

As for `O=C(NCCCN1CCN(c2ccccc2)CC1)C1CCCN(c2ncnc3c2nc2n3CCCCC2)C1` (stereo unspecified), the IC50 was > 100 µM (inactive). Then `Cc1ccc(NC(=O)C2CCCN(c3ncnc4c3nc3n4CCCC3)C2)cc1F` (stereo unspecified), with > 100 µM (inactive). Then `Cc1cccc(NC(=O)C2CCCN(c3ncnc4c3nc3n4CCCC3)C2)c1` (stereo unspecified), with > 100 µM (inactive); and `O=C(Nc1cccc(Cl)c1)C1CCN(c2ncnc3c2nc2n3CCCCC2)CC1`, with > 100 µM (inactive); and `O=C(NCc1cccc(Cl)c1)C1CCN(c2ncnc3c2nc2n3CCCC2)CC1`, with 63.4 µM. Then `O=C(NCC1CCN(Cc2ccc(Cl)cc2)CC1)C1CCCN(c2ncnc3c2nc2n3CCCCC2)C1` (stereo unspecified), with > 100 µM (inactive). Turning to `O=C(NCC1CCN(Cc2cccc(Cl)c2)CC1)[C@H]1CCCN(c2ncnc3c2nc2n3CCCCC2)C1`, the IC50 is > 100 µM (inactive). Under `Cc1ccc(C)c(N2CCN(CCCNC(=O)C3CCCN(c4ncnc5c4nc4n5CCCCC4)C3)CC2)c1` (stereo unspecified) stands > 100 µM (inactive).

Take `Cc1ccc(NC(=O)C2CCN(c3ncnc4c3nc3n4CCCCC3)CC2)cc1F`: the IC50 is > 100 µM (inactive). Take `Cc1ccc(NC(=O)C2CCCN(c3ncnc4c3nc3n4CCCCC3)C2)cc1Br` (stereo unspecified): the IC50 was > 100 µM (inactive). Under `O=C(NCc1ccc(Cl)c(Cl)c1)C1CCN(c2ncnc3c2nc2n3CCCCC2)CC1` stands > 100 µM (inactive); under `O=C(C1CCN(c2ncnc3c2nc2n3CCCCC2)CC1)N1CCN(c2ccc(F)cc2)CC1`, > 100 µM (inactive); under `Cc1ccc(NC(=O)C2CCCN(c3ncnc4c3nc3n4CCCC3)C2)cc1C` (stereo unspecified), > 100 µM (inactive).

For the molecule `O=C(C1CCN(c2ncnc3c2nc2n3CCCCC2)CC1)N1CCOCC1`, the IC50 was > 100 µM (inactive). Then `Cc1ccc(NC(=O)C2CCN(c3ncnc4c3nc3n4CCCCC3)CC2)cc1C`, with > 100 µM (inactive); and `O=C(NCC1CCN(Cc2cccc(Cl)c2)CC1)C1CCCN(c2ncnc3c2nc2n3CCCC2)C1` (stereo unspecified), with > 100 µM (inactive); and `Cc1cccc(NC(=O)C2CCN(c3ncnc4c3nc3n4CCCCC3)CC2)c1C`, with > 100 µM (inactive). Then `COc1ccccc1N1CCN(CCCNC(=O)C2CCCN(c3ncnc4c3nc3n4CCCCC3)C2)CC1` (stereo unspecified), with > 100 µM (inactive). Under `O=C(NCC1CCN(Cc2cccc(Cl)c2)CC1)[C@@H]1CCCN(c2ncnc3c2nc2n3CCCC2)C1` stands > 100 µM (inactive); under `CC1CCCC(C)N1CCCNC(=O)C1CCCN(c2ncnc3c2nc2n3CCCCC2)C1` (stereo unspecified), > 100 µM (inactive); under `COc1cc(Cl)c(C)cc1NC(=O)C1CCN(c2ncnc3c2nc2n3CCCCC2)CC1`, > 100 µM (inactive). Regarding `O=C(c1ccco1)N1CCN(C(=O)C2CCN(c3ncnc4c3nc3n4CCCCC3)CC2)CC1`, the IC50 is > 100 µM (inactive). Under `O=C(C1CCN(c2ncnc3c2nc2n3CCCCC2)CC1)N1CCN(c2ccccc2)CC1` stands > 100 µM (inactive); under `Cc1cc(C)cc(NC(=O)C2CCCN(c3ncnc4c3nc3n4CCCCC3)C2)c1` (stereo unspecified), > 100 µM (inactive); under `O=C(C1CCN(c2ncnc3c2nc2n3CCCCC2)CC1)N1CCC(Cc2ccccc2)CC1`, > 100 µM (inactive). With `O=C(NCc1cccc(Cl)c1)C1CCCN(c2ncnc3c2nc2n3CCCCC2)C1` (stereo unspecified), the IC50 was > 100 µM (inactive). Then `CC1CC(C)CN(C(=O)C2CCN(c3ncnc4c3nc3n4CCCCC3)CC2)C1` (stereo unspecified), with > 100 µM (inactive); and `O=C(C1CCN(c2ncnc3c2nc2n3CCCCC2)CC1)N1CCN(Cc2ccccc2)CC1`, with > 100 µM (inactive); and `Cc1ccc(NC(=O)C2CCN(c3ncnc4c3nc3n4CCCC3)CC2)cc1Br`, with > 100 µM (inactive). Then `O=C(NCC1CCN(Cc2ccc(F)cc2)CC1)C1CCCN(c2ncnc3c2nc2n3CCCCC2)C1` (stereo unspecified), with > 100 µM (inactive); and `O=C(Nc1ccc(F)c(Cl)c1)C1CCN(c2ncnc3c2nc2n3CCCCC2)CC1`, with > 100 µM (inactive).

As for `CN(CCNC(=O)C1CCN(c2ncnc3c2nc2n3CCCCC2)CC1)Cc1ccccc1`, the IC50 was > 100 µM (inactive). Then `Cc1cc(Cl)ccc1NC(=O)C1CCN(c2ncnc3c2nc2n3CCCCC2)CC1`, with > 100 µM (inactive); and `O=C(NCCCN1CCCCC1)C1CCN(c2ncnc3c2nc2n3CCCCC2)CC1`, with > 100 µM (inactive). With `Cc1ccc(NC(=O)C2CCCN(c3ncnc4c3nc3n4CCCC3)C2)cc1Br` (stereo unspecified), the IC50 is > 100 µM (inactive). Then `O=C(NCC1CCN(Cc2ccccc2Cl)CC1)C1CCCN(c2ncnc3c2nc2n3CCCCC2)C1` (stereo unspecified), with > 100 µM (inactive). In the case of `Cc1ccccc1CN1CCC(CNC(=O)C2CCCN(c3ncnc4c3nc3n4CCCCC3)C2)CC1` (stereo unspecified), the IC50 is > 100 µM (inactive). On to `Cc1ccc(NC(=O)C2CCN(c3ncnc4c3nc3n4CCCCC3)CC2)c(Cl)c1`, for which the IC50 was > 100 µM (inactive).

Take `O=C(NCc1cccc(Cl)c1)C1CCN(c2ncnc3c2nc2n3CCCCC2)CC1`: the IC50 was > 100 µM (inactive). Then `O=C(C1CCN(c2ncnc3c2nc2n3CCCCC2)CC1)N1CCN(c2ncccn2)CC1`, with > 100 µM (inactive). Under `Cc1cccc(NC(=O)C2CCN(c3ncnc4c3nc3n4CCCCC3)CC2)c1` stands > 100 µM (inactive); under `O=C(NCC1CCN(Cc2ccccc2Cl)CC1)C1CCCN(c2ncnc3c2nc2n3CCCC2)C1` (stereo unspecified), > 100 µM (inactive); under `Cc1cc(C)cc(NC(=O)C2CCN(c3ncnc4c3nc3n4CCCC3)CC2)c1`, > 100 µM (inactive). In the case of `Cc1ccc(NC(=O)C2CCCN(c3ncnc4c3nc3n4CCCCC3)C2)cc1F` (stereo unspecified), the IC50 was > 100 µM (inactive).

In the case of `O=C(NCc1cccc(Cl)c1)C1CCCN(c2ncnc3c2nc2n3CCCC2)C1` (stereo unspecified), the IC50 was > 100 µM (inactive). Turning to `O=C(NCC1CCN(Cc2ccc(Cl)c(Cl)c2)CC1)C1CCCN(c2ncnc3c2nc2n3CCCC2)C1` (stereo unspecified), the IC50 was > 100 µM (inactive). Then `O=C(NCC1CCN(Cc2cccc(Cl)c2)CC1)[C@H]1CCCN(c2ncnc3c2nc2n3CCCC2)C1`, with > 100 µM (inactive); and `O=C(Nc1ccc(CN2CCCCC2)cc1)C1CCN(c2ncnc3c2nc2n3CCCCC2)CC1`, with > 100 µM (inactive); and `O=C(NCCCN1CCN(c2ccc(F)cc2)CC1)C1CCCN(c2ncnc3c2nc2n3CCCCC2)C1` (stereo unspecified), with > 100 µM (inactive). Under `CCCN1CCN(C(=O)C2CCN(c3ncnc4c3nc3n4CCCCC3)CC2)CC1` stands > 100 µM (inactive). Then `Cc1cc(C)cc(NC(=O)C2CCCN(c3ncnc4c3nc3n4CCCC3)C2)c1` (stereo unspecified), with > 100 µM (inactive). Consider `Cc1ccc(NC(=O)C2CCN(c3ncnc4c3nc3n4CCCC3)CC2)cc1F`, for which the IC50 was > 100 µM (inactive). Under `O=C(NCC1CCN(Cc2cccc(Cl)c2)CC1)[C@@H]1CCCN(c2ncnc3c2nc2n3CCCCC2)C1` stands > 100 µM (inactive); under `Cc1cccc(NC(=O)C2CCN(c3ncnc4c3nc3n4CCCC3)CC2)c1`, 69 µM. Under `O=C(Nc1cc(F)ccc1F)C1CCN(c2ncnc3c2nc2n3CCCCC2)CC1` stands > 100 µM (inactive); under `O=C(NCc1ccc(Cl)c(Cl)c1)C1CCCN(c2ncnc3c2nc2n3CCCCC2)C1` (stereo unspecified), > 100 µM (inactive); under `COc1cc(OC)c(NC(=O)C2CCN(c3ncnc4c3nc3n4CCCCC3)CC2)cc1Cl`, > 100 µM (inactive). On to `O=C(C1CCN(c2ncnc3c2nc2n3CCCCC2)CC1)N1CCN(c2ccccn2)CC1`, for which the IC50 is > 100 µM (inactive).
